From ChEMBL document CHEMBL1153056, “Identification of MK-1925: a selective, orally active and brain-penetrable opioid receptor-like 1 (ORL1) antagonist” (Bioorg Med Chem Lett, 2009)

What was measured:
[1] = biological target: T1, Nociceptin receptor (Homo sapiens, UniProt P41146); test: Displacement of [125I]Tyr14-NC/OFQ from ORL1 receptor
[2] = Distribution coefficient, log D at pH 7.4 by shake-flask method; assay type: physicochemical; conditions: octanol/water
[3] = biological target: T1, Nociceptin receptor; test: Antagonist activity at ORL1 receptor by [35S]GTPgammaS binding assay; assay type: functional
[4] = Metabolic stability in cryopreserved human hepatocytes after 30 mins; assay type: ADME, cell-based, Hepatocyte; conditions: read-out: Stability
[5] = Ratio of drug level in brain to plasma in mouse at 10 mg/kg, po after 60 mins; assay type: ADME, organism-based; parameters: dose 10 mg/kg, route oral
In short: (§1)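 Mice received single oral doses (3, 10 or 30 mg/kg). Plasma and brain levels were taken 60 min after dosing. Brain levels were expressed as nmol/g brain, and the b/p ratio was brain level over plasma level.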

[6] = Volume of distribution at steady state in rat at 1 mg/kg, iv; assay type: ADME, organism-based; parameters: dose 1 mg/kg, route intravenous; conditions: in vivo, read-out: Vdss
In short: (§2)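 PK run with a 3 mg/kg oral dose and a 1 mg/kg IV dose; values are the mean of n = 3 animals.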

[7] = tested on: Mus musculus; test: Reversal of ORL1 agonist-induced locomotor activity in mouse at 30 mg/kg, po after 60 mins; assay type: functional
In short: (§3)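 Mice dosed orally; ORL1 agonist then given to reduce locomotor activity, with activity monitored for 60 min. Result expressed as % reversal of the agonist-induced reduction in locomotor activity.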

[8] = Oral bioavailability in rat at 3 mg/kg; assay type: ADME, organism-based; conditions: in vivo; in short: as §2
[9] = biological target: Kappa-type opioid receptor (Homo sapiens, UniProt P41145); test: Displacement of [3H]U69593 from human cloned kappa opioid receptor expressed in CHO cells; assay type: cell-based
[10] = Cmax in anesthetized dog at 10 mg/kg; assay type: ADME, organism-based, Canis lupus familiaris; parameters: dose 10 mg/kg; conditions: in vivo
[11] = biological target: Mu-type opioid receptor (Homo sapiens, UniProt P35372); test: Displacement of [3H]diprenorphin from human cloned mu opioid receptor expressed in CHO cells; assay type: cell-based
[12] = biological target: Voltage-gated inwardly rectifying potassium channel KCNH2 (Homo sapiens, UniProt Q12809); test: Displacement of [35S]MK499 from human ERG expressed in HEK293 cells overexpressing Ikr channel protein; assay type: cell-based
In short: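 Membranes from HEK 293 cells stably transfected with the hERG gene and expressing the I_Kr channel protein; [³⁵S]-radiolabeled MK499 displaced.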

[13] = tested on: Mus musculus; test: Plasma concentration in mouse at 30 mg/kg, po; assay type: ADME, organism-based; parameters: dose 30 mg/kg, route oral; conditions: in vivo
In short: (§4)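 Mice dosed orally at 3, 10 or 30 mg/kg. Plasma and brain were sampled 60 min after dosing. Brain level is given as nmol/g brain, and the brain/plasma ratio was derived.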

[14] = Ratio of drug level in brain to plasma in mouse at 30 mg/kg, po after 60 mins; assay type: ADME, organism-based; parameters: dose 30 mg/kg, route oral; in short: as §1
[15] = tested on: Brain; test: Drug level in mouse brain assessed per gram of tissue at 10 mg/kg, po after 60 mins; assay type: ADME, organism-based; parameters: dose 10 mg/kg, route oral; conditions: in vivo, 1 h; in short: as §4
[16] = biological target: Delta-type opioid receptor (Homo sapiens, UniProt P41143); test: Displacement of [3H]naltrindole from human cloned delta opioid receptor expressed in CHO cells; assay type: cell-based
[17] = tested on: Brain; test: Drug level in mouse brain assessed per gram of tissue at 3 mg/kg, po after 60 mins; assay type: ADME, organism-based; parameters: dose 3 mg/kg, route oral; conditions: in vivo, 1 h; in short: as §4
[18] = Inhibition of choline transporter
[19] = Oral bioavailability in dog at 3 mg/kg; assay type: ADME, organism-based, Canis lupus familiaris; conditions: in vivo; in short: as §2
[20] = Half life in dog at 3 mg/kg, po; assay type: ADME, organism-based, Canis lupus familiaris; parameters: dose 3 mg/kg, route oral; conditions: in vivo; in short: as §2
[21] = Inhibition of choline transporter at 10 uM
[22] = Cmax in rat at 3 mg/kg, po; assay type: ADME, organism-based; parameters: dose 3 mg/kg, route oral; conditions: in vivo; in short: as §2
[23] = Cmax in dog at 3 mg/kg, po; assay type: ADME, organism-based, Canis lupus familiaris; parameters: dose 3 mg/kg, route oral; conditions: in vivo; in short: as §2
[24] = AUC (0 to infinity) in rat at 3 mg/kg, po; assay type: ADME, organism-based; parameters: time infinity, dose 3 mg/kg, route oral; conditions: plasma; in short: as §2
[25] = Volume of distribution at steady state in dog at 1 mg/kg, iv; assay type: ADME, organism-based, Canis lupus familiaris; parameters: dose 1 mg/kg, route intravenous; conditions: in vivo, read-out: Vdss; in short: as §2
[26] = tested on: Mus musculus; test: Plasma concentration in mouse at 3 mg/kg, po; assay type: ADME, organism-based; parameters: dose 3 mg/kg, route oral; conditions: in vivo; in short: as §4
[27] = Plasma clearance in rat at 1 mg/kg, iv; assay type: ADME, organism-based; parameters: dose 1 mg/kg, route intravenous; in short: as §2
[28] = tested on: Canis familiaris; test: Toxicity in anesthetized dog assessed as adverse effect up to 10 mg/kg; assay type: organism-based, Canis lupus familiaris; parameters: dose 10 mg/kg; conditions: in vivo
[29] = Plasma clearance in dog at 1 mg/kg, iv; assay type: ADME, organism-based, Canis lupus familiaris; parameters: dose 1 mg/kg, route intravenous; in short: as §2
[30] = tested on: Mus musculus; test: Plasma concentration in mouse at 10 mg/kg, po; assay type: ADME, organism-based; parameters: dose 10 mg/kg, route oral; conditions: in vivo; in short: as §4
[31] = Ratio of drug level in brain to plasma in mouse at 3 mg/kg, po after 60 mins; assay type: ADME, organism-based; parameters: dose 3 mg/kg, route oral; in short: as §1
[32] = tested on: Mus musculus; test: Reversal of ORL1 agonist-induced locomotor activity in mouse at 3 mg/kg, po after 60 mins; assay type: functional; in short: as §3
[33] = tested on: Mus musculus; test: Reversal of ORL1 agonist-induced locomotor activity in mouse at 10 mg/kg, po after 60 mins; assay type: functional; in short: as §3
[34] = tested on: Mus musculus; test: Reversal of ORL1 agonist-induced locomotor activity in po dosed mouse after 60 mins; assay type: functional, organism-based
In short: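 Mice received oral doses of 3, 10 or 30 mg/kg against the locomotor-activity reduction produced by an ORL1 agonist, measured over 60 min. Results are expressed as % reversal of the agonist response.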

[35] = Half life in rat at 3 mg/kg, po; assay type: ADME, organism-based; parameters: dose 3 mg/kg, route oral; conditions: in vivo; in short: as §2
[36] = AUC (0 to infinity) in dog at 3 mg/kg, po; assay type: ADME, organism-based, Canis lupus familiaris; parameters: dose 3 mg/kg, route oral, time infinity; conditions: plasma; in short: as §2
[37] = tested on: Brain; test: Drug level in mouse brain assessed per gram of tissue at 30 mg/kg, po after 60 mins; assay type: ADME, organism-based; parameters: dose 30 mg/kg, route oral; conditions: in vivo, 1 h; in short: as §4

T1 sequence (P41146 whole entry): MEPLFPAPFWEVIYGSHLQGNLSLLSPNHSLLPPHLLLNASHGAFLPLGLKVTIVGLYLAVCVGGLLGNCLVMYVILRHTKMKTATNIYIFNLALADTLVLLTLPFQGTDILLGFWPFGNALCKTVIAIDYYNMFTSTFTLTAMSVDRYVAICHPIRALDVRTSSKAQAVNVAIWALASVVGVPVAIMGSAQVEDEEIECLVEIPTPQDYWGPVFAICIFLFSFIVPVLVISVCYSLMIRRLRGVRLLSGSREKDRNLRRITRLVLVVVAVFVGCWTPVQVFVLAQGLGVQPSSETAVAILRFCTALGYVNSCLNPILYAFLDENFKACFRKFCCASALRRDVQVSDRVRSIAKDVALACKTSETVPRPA
Kappa-type opioid receptor, sequence (P41145 whole entry): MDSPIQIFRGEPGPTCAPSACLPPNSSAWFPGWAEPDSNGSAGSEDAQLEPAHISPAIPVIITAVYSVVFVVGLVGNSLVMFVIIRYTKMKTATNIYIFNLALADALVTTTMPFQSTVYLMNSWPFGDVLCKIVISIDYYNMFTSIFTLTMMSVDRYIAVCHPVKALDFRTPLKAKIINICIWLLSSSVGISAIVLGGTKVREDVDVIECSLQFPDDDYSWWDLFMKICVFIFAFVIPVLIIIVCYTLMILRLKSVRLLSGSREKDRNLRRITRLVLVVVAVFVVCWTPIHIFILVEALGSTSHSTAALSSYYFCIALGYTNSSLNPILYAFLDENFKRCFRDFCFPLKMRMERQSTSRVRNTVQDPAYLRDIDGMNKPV
Mu-type opioid receptor, sequence (P35372 whole entry): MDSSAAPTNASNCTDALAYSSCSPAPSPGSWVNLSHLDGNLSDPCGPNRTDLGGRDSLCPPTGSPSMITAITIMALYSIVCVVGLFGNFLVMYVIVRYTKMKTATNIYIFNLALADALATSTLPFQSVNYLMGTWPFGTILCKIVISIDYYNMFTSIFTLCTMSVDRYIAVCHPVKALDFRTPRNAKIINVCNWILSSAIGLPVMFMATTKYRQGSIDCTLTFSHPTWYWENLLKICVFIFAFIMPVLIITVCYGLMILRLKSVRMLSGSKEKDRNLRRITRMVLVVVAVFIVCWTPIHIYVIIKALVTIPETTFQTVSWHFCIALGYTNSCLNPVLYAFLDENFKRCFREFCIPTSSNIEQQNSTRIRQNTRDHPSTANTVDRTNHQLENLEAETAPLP
Voltage-gated inwardly rectifying potassium channel KCNH2, sequence (Q12809 whole entry): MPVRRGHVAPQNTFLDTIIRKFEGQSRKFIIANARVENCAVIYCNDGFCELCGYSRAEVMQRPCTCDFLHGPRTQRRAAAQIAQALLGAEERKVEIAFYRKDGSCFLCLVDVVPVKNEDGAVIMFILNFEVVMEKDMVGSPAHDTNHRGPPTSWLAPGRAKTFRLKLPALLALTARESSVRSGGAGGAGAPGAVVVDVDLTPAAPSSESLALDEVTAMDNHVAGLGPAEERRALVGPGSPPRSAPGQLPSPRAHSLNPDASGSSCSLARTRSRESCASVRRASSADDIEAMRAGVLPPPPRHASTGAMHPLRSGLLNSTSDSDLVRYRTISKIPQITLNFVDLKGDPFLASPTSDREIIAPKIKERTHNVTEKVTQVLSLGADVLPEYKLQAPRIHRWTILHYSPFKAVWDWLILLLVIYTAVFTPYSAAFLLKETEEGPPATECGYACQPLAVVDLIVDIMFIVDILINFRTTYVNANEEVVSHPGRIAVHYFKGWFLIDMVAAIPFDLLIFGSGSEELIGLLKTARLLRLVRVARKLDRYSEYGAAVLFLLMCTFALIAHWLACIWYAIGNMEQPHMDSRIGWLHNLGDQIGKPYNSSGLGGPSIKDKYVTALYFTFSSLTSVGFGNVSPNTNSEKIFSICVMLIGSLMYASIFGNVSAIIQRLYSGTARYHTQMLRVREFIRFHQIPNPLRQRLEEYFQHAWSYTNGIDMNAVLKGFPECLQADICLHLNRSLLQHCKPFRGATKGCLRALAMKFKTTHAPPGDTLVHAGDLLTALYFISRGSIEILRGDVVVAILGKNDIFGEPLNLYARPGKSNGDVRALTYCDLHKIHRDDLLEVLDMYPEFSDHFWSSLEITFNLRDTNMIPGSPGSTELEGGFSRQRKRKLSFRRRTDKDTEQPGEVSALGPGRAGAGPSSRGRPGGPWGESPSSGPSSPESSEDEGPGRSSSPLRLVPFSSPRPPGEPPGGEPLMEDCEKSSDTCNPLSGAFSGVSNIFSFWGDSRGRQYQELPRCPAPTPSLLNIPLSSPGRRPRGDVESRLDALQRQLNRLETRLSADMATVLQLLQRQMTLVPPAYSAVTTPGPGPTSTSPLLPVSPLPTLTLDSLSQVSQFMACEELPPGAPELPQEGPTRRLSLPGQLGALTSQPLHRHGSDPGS
Delta-type opioid receptor, sequence (P41143 whole entry): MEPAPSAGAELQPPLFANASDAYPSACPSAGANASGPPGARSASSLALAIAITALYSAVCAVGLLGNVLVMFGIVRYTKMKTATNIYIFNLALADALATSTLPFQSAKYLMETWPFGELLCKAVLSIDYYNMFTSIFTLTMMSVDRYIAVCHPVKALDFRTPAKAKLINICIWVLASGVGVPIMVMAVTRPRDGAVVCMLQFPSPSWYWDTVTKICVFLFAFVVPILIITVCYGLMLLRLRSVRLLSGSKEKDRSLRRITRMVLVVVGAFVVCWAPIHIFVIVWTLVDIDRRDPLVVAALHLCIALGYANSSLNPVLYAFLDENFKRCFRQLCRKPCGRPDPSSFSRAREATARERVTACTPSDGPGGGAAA

## Cc1c(CN[C@H]2CC[C@@H](F)C2)nn(CCO)c1-c1cc(F)cc(F)c1
[1]
  IC50: 15 nM
[2]
  logD: 1.3

## Cn1nc(CN[C@H]2CC[C@@H](F)C2)c(Cl)c1-c1cc(F)cc(F)c1
[3]
  IC50: 2.5 nM
[1]
  IC50: 9.3 nM
[4]
  remaining at 0.5 h: 40%

## Cc1c(CN[C@H]2CC[C@@H](F)C2)nn(C)c1-c1ccc(F)c(F)c1
[3]
  IC50: 6.5 nM
[1]
  IC50: 6.4 nM

## Cc1c(CN[C@H]2CC[C@@H](F)C2)nn(CCS(C)(=O)=O)c1-c1cc(F)cc(F)c1
[1]
  IC50: 33 nM
[2]
  logD: < 1

## Cc1c(CN[C@H]2CC[C@@H](F)C2)nn(CCC#N)c1-c1cc(F)cc(F)c1
[5]
  Kp at 1 h: 1.62
[6]
  Vd: 5.2 L/kg
[7]
  Activity: 112%
[8]
  bioavailability: 21%
[9]
  IC50: 9800 nM
[10]
  Cmax: 9700 nM
[11]
  IC50: > 10000 nM
[12]
  IC50: 9500 nM
[13]
  concentration: 1630 nM
[14]
  Kp at 1 h: 1.84
[15]
  Drug uptake: 0.516 nmol/g
[16]
  IC50: > 10000 nM
[17]
  Drug uptake: 0.035 nmol/g
[18]
  IC50: 3700 nM
[19]
  bioavailability: 62%
[20]
  half-life: 2.8 h
[21]
  inhibition: 50%
[22]
  Cmax: 400 nM
[23]
  Cmax: 2600 nM
[24]
  AUC(0-inf): 0.3 µM·h
[25]
  Vd: 3.5 L/kg
[26]
  concentration: 16 nM
[4]
  remaining at 0.5 h: 77%
[27]
  clearance: 83 mL/min/kg
[28]
  Activity: Non-toxic
[29]
  clearance: 37 mL/min/kg
[30]
  concentration: 315 nM
[31]
  Kp at 1 h: 3.42
[32]
  Activity: 17%
[33]
  Activity: 81%
[2]
  logD: 1.5
[34]
  Activity: Dose-dependent effect
[35]
  half-life: 0.7 h
[36]
  AUC(0-inf): 1.3 µM·h
[37]
  Drug uptake: 3.02 nmol/g

## Cc1ncc(-c2[nH]nc(CN[C@H]3CC[C@@H](F)C3)c2C)cc1F
[3]
  IC50: 7.8 nM
[1]
  IC50: 9.9 nM
[4]
  remaining at 0.5 h: 21%

## Cc1ncc(-c2c(C)c(CN[C@H]3CC[C@@H](F)C3)nn2C)cc1F
[3]
  IC50: 2.2 nM
[1]
  IC50: 4.3 nM
[4]
  remaining at 0.5 h: 25%

## Cc1c(CN[C@H]2CC[C@@H](F)C2)nn(C)c1-c1cc(F)cc(F)c1
[3]
  IC50: 2.5 nM
[1]
  IC50: 3.1 nM
[4]
  remaining at 0.5 h: 56%
[2]
  logD: 1.9

## Cc1ncc(-c2c(C)c(CN[C@H]3CC[C@@H](F)C3)nn2-c2ncccc2Cl)cc1F
[8]
  bioavailability: 3.2%
[4]
  remaining at 0.5 h: 39%

## Cc1c(CN[C@H]2CC[C@@H](F)C2)nn(C)c1-c1cc(F)c(F)c(F)c1
[3]
  IC50: 13 nM
[1]
  IC50: 15 nM

## Cc1c(CN[C@H]2CC[C@@H](F)C2)nn(C)c1-c1cc(F)cc(C(F)(F)F)c1
[1]
  IC50: 210 nM

## CC(=O)Cn1nc(CN[C@H]2CC[C@@H](F)C2)c(C)c1-c1cc(F)cc(F)c1
[1]
  IC50: 12 nM
[2]
  logD: 1.4

## COCc1c(CN[C@H]2CC[C@@H](F)C2)nn(C)c1-c1cc(F)cc(F)c1
[3]
  IC50: 1 nM
[1]
  IC50: 1.4 nM
[4]
  remaining at 0.5 h: 39%

## Cc1c(CN[C@H]2CC[C@@H](F)C2)nn(C)c1-c1cc(F)cc(Cl)c1
[1]
  IC50: 17 nM

## CCn1nc(CN[C@H]2CC[C@@H](F)C2)c(C)c1-c1cnc(C)c(F)c1
[3]
  IC50: 0.61 nM
[1]
  IC50: 2 nM
